Data: ChEMBL document CHEMBL1121831 (1981)

Tests used:
CCRF-CEM (Homo sapiens) = assay: Percent inhibition of human lymphoblastic leukemia cell growth (48h) at 10 uM
CCRF-CEM [1] = assay: Compound was tested for the inhibition of growth of human lymphoblastic leukemia cells (CEM); format: functional; details: read-out: ID50 (the source's name)
In short: (§1)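 CEM human lymphoblastic and L1210 murine leukemia cells were grown in culture with drug for 48 h, at concentrations up to 10 μM. The read-out was growth inhibition, given as ID50 or, where ID50 was not reached, as percent inhibition at 10 μM. Values are averages of triplicate experiments.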

L1210 [2] = assay: Compound was tested for the inhibition of growth of murine leukemia cells (L1210); format: functional; details: Mus musculus, read-out: ID50 (the source's name)
In short: as §1

[3] = molecular target: T1, Dihydrofolate reductase (Mus musculus) (UniProt P00375); assay: Affinity for mammalian (L1210 mouse leukemia) dihydrofolate reductase
T1 sequence (whole entry): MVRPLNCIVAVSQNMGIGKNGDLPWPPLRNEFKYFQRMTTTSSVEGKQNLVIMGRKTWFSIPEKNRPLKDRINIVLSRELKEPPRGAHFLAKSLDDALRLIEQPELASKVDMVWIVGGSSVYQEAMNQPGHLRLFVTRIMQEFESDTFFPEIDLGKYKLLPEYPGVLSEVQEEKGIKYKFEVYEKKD
In short: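 Partially purified DHFR from L1210 cells, diluted 8-fold in 0.1 M KH2PO4 (pH 6.2) with 0.1% BSA and 1 mM NADPH, then held on ice 5 min. Competition with [3H]MTX over serial 5-fold dilutions starting from a 6 μM solution, 5 min at 0 °C. Unbound ligand removed with Norite charcoal and the supernatant counted; ID50 (50% drop in bound label) read from a logit-log plot.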

[4] = molecular target: Dihydrofolate reductase (Lactobacillus casei) (UniProt P00381); assay: Affinity for partially purified bacterial (Lactobacillus casei) dihydrofolate reductase; details: Lacticaseibacillus casei
Dihydrofolate reductase (Lactobacillus casei), sequence (P00381 whole entry): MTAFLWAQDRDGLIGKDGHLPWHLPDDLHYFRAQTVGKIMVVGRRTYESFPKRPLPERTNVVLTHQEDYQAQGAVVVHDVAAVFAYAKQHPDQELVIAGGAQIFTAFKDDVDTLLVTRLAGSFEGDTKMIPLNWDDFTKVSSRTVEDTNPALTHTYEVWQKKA

Mus musculus [5] = assay: Compound is evaluated for activity against L1210 leukemia in mice, at dose 40 mg/kg expressed as T/C in experiment 2=12/9; format: functional
In short: (§2)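 B6D2F1 mice were inoculated ip with 10^5 L1210 cells on day 0. Test agents were given ip on days 1, 4 and 7 in 10% Tween 80 or a 1:1:8 emulphor-ethanol-water suspension; MTX was given ip as the disodium salt in water. Groups were mostly five mice. Read-out was median survival of treated vs control mice (days) and % increase in life span.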

L1210 [6] = assay: Compound is evaluated for activity against L1210 leukemia in mice, at dose 40 mg/kg in experiment 2; format: functional, Mus musculus
In short: as §2

L1210 [7] = assay: Compound is evaluated for percent increase in life span against L1210 leukemia in mice, at dose 7.5 mg/kg in experiment 1; format: functional; details: Mus musculus
In short: (§3)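 B6D2F1 mice were inoculated ip with 10⁵ L1210 cells on day 0. Drug was given ip on days 1, 4 and 7 (q3d) as a suspension in 10% Tween 80 or 1:1:8 emulphor–ethanol–water, or as the disodium salt in water. The read-out was median survival of treated versus control mice (T/C, days), expressed as % increase in life span.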

L1210 [8] = assay: Compound was evaluated for activity against L1210 leukemia in mice, at dose 7.5 mg/kg in experiment 1; format: functional, Mus musculus
In short: as §2

L1210 [9] = assay: Compound is evaluated for percent increase in life span against L1210 leukemia in mice, at dose 40 mg/kg in experiment 2; format: functional; details: Mus musculus
In short: as §3

[10] = molecular target: Dihydrofolate reductase (Lactobacillus casei) (UniProt P00381); assay: Compound is evaluated for binding to Lactobacillus casei dihydrofolate reductase using kinetic assay; details: Lacticaseibacillus casei
[11] = molecular target: T1, Dihydrofolate reductase (Mus musculus); assay: Compound is evaluated for binding to L1210 mouse leukemia cells dihydrofolate reductase using ligand-binding assay
Mus musculus [12] = assay: Compound is evaluated for activity against L1210 leukemia in mice, at dose 20 mg/kg expressed as T/C in experiment 2=16/9; format: functional
In short: as §2

L1210 [13] = assay: Compound is evaluated for activity against L1210 leukemia in mice, at dose 15 mg/kg in experiment 1; format: functional, Mus musculus
In short: as §2

Mus musculus [14] = assay: Compound is evaluated for activity against L1210 leukemia in mice, at dose 15 mg/kg expressed as T/C in experiment 1=14/10; format: functional
In short: as §2

L1210 [15] = assay: Compound is tested for the inhibition of growth of murine leukemia cells (L1210); format: functional; details: Mus musculus, read-out: ID50 (the source's name)
In short: as §1

RBL-1 [16] = assay: Compound was tested for the inhibition of growth of rat basophilic leukemia (RBL) cells; format: functional; details: read-out: ID50 (the source's name)
L1210 [17] = assay: Compound is evaluated for activity against L1210 leukemia in mice, at dose 20 mg/kg in experiment 2; format: functional, Mus musculus
In short: as §2

Mus musculus [18] = assay: Compound was evaluated for activity against L1210 leukemia in mice, at dose 7.5 mg/kg expressed as T/C in experiment 1=14/10; format: functional
In short: as §2

L1210 [19] = assay: Compound is evaluated for percent increase in life span against L1210 leukemia in mice, at dose 15 mg/kg in experiment 1; format: functional; details: Mus musculus
In short: as §3

L1210 [20] = assay: Compound is evaluated for percent increase in life span against L1210 leukemia in mice, at dose 20 mg/kg in experiment 2; format: functional; details: Mus musculus
In short: as §3

CCRF-CEM [21] = assay: Compound is tested for the inhibition of growth of human lymphoblastic leukemia cells (CEM); format: functional; details: read-out: ID50 (the source's name)
In short: as §1

Mus musculus [22] = assay: Compound is evaluated for activity against L1210 leukemia in mice, at dose 30 mg/kg expressed as T/C=16.5/9; format: functional
In short: as §2

RBL-1 [23] = assay: Compound is tested for the inhibition of growth of rat basophilic leukemia (RBL)cells; format: functional; details: read-out: ID50 (the source's name)
L1210 [24] = assay: Compound is evaluated for percent increase in against L1210 leukemia in mice, at dose 30 mg/kg; format: functional; details: Mus musculus, L1210, dose 30 mg/kg
In short: as §3

Mus musculus [25] = assay: Compound is evaluated for activity against L1210 leukemia in mice, at dose 15 mg/kg expressed as T/C=15.5/9; format: functional
In short: as §2

Mus musculus [26] = assay: Compound is evaluated for activity against L1210 leukemia in mice, at dose 60 mg/kg expressed as T/C=18/9; format: functional
In short: as §2

L1210 [27] = assay: Compound is evaluated for percent increase in against L1210 leukemia in mice, at dose 15 mg/kg; format: functional; details: Mus musculus
In short: as §3

L1210 [28] = assay: Compound is evaluated for activity against L1210 leukemia in mice, at dose 80 mg/kg; format: functional, Mus musculus
In short: as §2

L1210 [29] = assay: Compound is evaluated for activity against L1210 leukemia in mice, at dose 40 mg/kg; format: functional, Mus musculus
In short: as §2

Mus musculus [30] = assay: Compound is evaluated for activity against L1210 leukemia in mice, at dose 40 mg/kg expressed as T/C= 13/9; format: functional
In short: as §2

L1210 [31] = assay: Compound is evaluated for percent increase in life span against L1210 leukemia in mice, at dose 120 mg/kg; format: functional; details: Mus musculus
In short: as §3

Mus musculus [32] = assay: Compound is evaluated for activity against L1210 leukemia in mice, at dose 120 mg/kg expressed as T/C=23/9; format: functional
In short: as §2

[33] = molecular target: Dihydrofolate reductase (Lactobacillus casei) (UniProt P00381); assay: Compound is evaluated for binding to dihydrofolate reductase of Lactobacillus casei using kinetic assay; details: Lacticaseibacillus casei
L1210 [34] = assay: Compound is evaluated for activity against L1210 leukemia in mice, at dose 120 mg/kg; format: functional, Mus musculus
In short: as §2

L1210 [35] = assay: Compound is evaluated for percent increase in life span against L1210 leukemia in mice, at dose 80 mg/kg; format: functional; details: Mus musculus
In short: as §3

L1210 [36] = assay: Compound is evaluated for percent increase in life span against L1210 leukemia in mice, at dose 40 mg/kg; format: functional; details: Mus musculus
In short: as §3

Mus musculus [37] = assay: Compound is evaluated for activity against L1210 leukemia in mice, at dose 80 mg/kg expressed as T/C=19/9; format: functional
In short: as §2

SMILES: CC(NC(=O)CCC(NC(=O)c1ccc(N(C)Cc2cnc3nc(N)nc(N)c3n2)cc1)C(=O)NC(C)c1ccccc1)c1ccccc1 (configuration not stated)
- inhibition at 10 µM (CCRF-CEM (Homo sapiens)): 25%
- IC50 (CCRF-CEM [1]): > 10000 nM
- IC50 (L1210 [2]): > 10000 nM
- ID50 [3]: 11 nM
- ID50 [4]: 310 nM

SMILES: CN(Cc1cnc2nc(N)nc(N)c2n1)c1ccc(C(=O)NC(CCC(=O)NN)C(=O)NN)cc1 (configuration not stated)
- Median T/C (Mus musculus [5]): 12 days
- MTX equivalent (L1210 [6]): 37.6 mg/kg
- ILS at 7.5 mg/kg (L1210 [7]): 40%
- MTX equivalent (L1210 [8]): 7.1 mg/kg
- ILS at 40 mg/kg (L1210 [9]): 33%
- ID50 [10]: 360 nM
- ID50 [11]: 20 nM
- Median T/C (Mus musculus [12]): 16 days
- MTX equivalent (L1210 [13]): 14.2 mg/kg
- Median T/C (Mus musculus [14]): 14 days
- IC50 (L1210 [15]): 950 nM
- IC50 (RBL-1 [16]): 960 nM
- MTX equivalent (L1210 [17]): 18.8 mg/kg
- Median T/C (Mus musculus [18]): 14 days
- ILS at 15 mg/kg (L1210 [19]): 40%
- ILS at 20 mg/kg (L1210 [20]): 77%
- IC50 (CCRF-CEM [21]): 7500 nM

SMILES: CN(Cc1cnc2nc(N)nc(N)c2n1)c1ccc(C(=O)N[C@@H](CCC(=O)O)C(=O)O)cc1 [METHOTREXATE]
- Median T/C (Mus musculus [22]): 16.5 days
- IC50 (RBL-1 [23]): 3 nM
- IC50 (L1210 [15]): 10 nM
- ILS at 30 mg/kg (L1210 [24]): 83%
- Median T/C (Mus musculus [25]): 15.5 days
- Median T/C (Mus musculus [26]): 18 days
- ILS at 15 mg/kg (L1210 [27]): 72%
- IC50 (CCRF-CEM [21]): 3 nM

SMILES: CN(Cc1cnc2nc(N)nc(N)c2n1)c1ccc(C(=O)NC(CCC(=O)N(Cc2ccccc2)Cc2ccccc2)C(=O)N(Cc2ccccc2)Cc2ccccc2)cc1 (configuration not stated)
- IC50 (CCRF-CEM [1]): 7600 nM
- IC50 (L1210 [2]): 690 nM
- ID50 [10]: 860 nM
- ID50 [11]: 530 nM

SMILES: CN(Cc1cnc2nc(N)nc(N)c2n1)c1ccc(C(=O)NC(CCC(=O)Nc2ccccc2)C(=O)Nc2ccccc2)cc1 (configuration not stated)
- MTX equivalent (L1210 [28]): 60 mg/kg
- MTX equivalent (L1210 [29]): 30 mg/kg
- Median T/C (Mus musculus [30]): 13 days
- ILS at 120 mg/kg (L1210 [31]): 155%
- Median T/C (Mus musculus [32]): 23 days
- ID50 [33]: 1100 nM
- ID50 [11]: 74 nM
- MTX equivalent (L1210 [34]): 90 mg/kg
- ILS at 80 mg/kg (L1210 [35]): 111%
- IC50 (L1210 [15]): 410 nM
- ILS at 40 mg/kg (L1210 [36]): 44%
- Median T/C (Mus musculus [37]): 19 days
- IC50 (CCRF-CEM [21]): 3300 nM
